{
  "source": "ChEMBL document CHEMBL1144782",
  "about": "“Isoindolo[2,1-a]quinoxaline derivatives, novel potent antitumor agents with dual inhibition of tubulin polymerization and topoisomerase I” (2008)",
  "key": {"UO-31": {"test_system": "UO-31", "test": "Antitumor activity against human UO31 cells", "assay_type": "functional", "how_it_was_run": "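NCI 60-cell-line screen. Parameters were GI50 (50% net growth inhibition), TGI and LC50, each reported as –log molar concentration. Where an effect was not reached within the tested range, the highest tested concentration was used in the calculation.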"}, "Salmonidae": {"test_system": "Salmonidae", "test": "Binding affinity to salmon testes DNA by spectrophotometric titration method", "how_it_was_run": "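Absorption titration of salmon testes DNA into a constant drug concentration at varying [drug]/[DNA] ratios. ETN buffer (10 mM Tris, 1 mM EDTA, 10 mM NaCl), pH 7.0, 25 °C. Scatchard isotherms were fitted to the McGhee–von Hippel model for intrinsic binding constant and site size.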"}, "[1]": {"test": "Antitumor activity against human HL60(TB) cells", "assay_type": "functional, HL-60(TB)", "how_it_was_run": "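Tested by the NCI in its in vitro disease-oriented human tumor cell line screen. Each cell line gave pGI50 (−log molar concentration for 50% net growth inhibition), pTGI (−log molar concentration for total growth inhibition) and pLC50 (−log molar concentration for 50% net cell death).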"}, "Jurkat [2]": {"test_system": "Jurkat", "test": "Cell cycle arrest in human Jurkat cells assessed as accumulation at G1 phase at 500 nM after 24 hrs by flow cytometry", "assay_type": "functional", "how_it_was_run": "(§1)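 Exponentially growing Jurkat cells (5 × 105) were exposed to compound for 24 h. Cells were then fixed in ice-cold 70% ethanol, lysed with RNase A-containing buffer and stained with propidium iodide. DNA-content histograms from flow cytometry gave G1, S and G2/M fractions.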"}, "[3]": {"target": "DNA topoisomerase 1 (Homo sapiens) (UniProt P11387)", "sequence (P11387 whole entry)": "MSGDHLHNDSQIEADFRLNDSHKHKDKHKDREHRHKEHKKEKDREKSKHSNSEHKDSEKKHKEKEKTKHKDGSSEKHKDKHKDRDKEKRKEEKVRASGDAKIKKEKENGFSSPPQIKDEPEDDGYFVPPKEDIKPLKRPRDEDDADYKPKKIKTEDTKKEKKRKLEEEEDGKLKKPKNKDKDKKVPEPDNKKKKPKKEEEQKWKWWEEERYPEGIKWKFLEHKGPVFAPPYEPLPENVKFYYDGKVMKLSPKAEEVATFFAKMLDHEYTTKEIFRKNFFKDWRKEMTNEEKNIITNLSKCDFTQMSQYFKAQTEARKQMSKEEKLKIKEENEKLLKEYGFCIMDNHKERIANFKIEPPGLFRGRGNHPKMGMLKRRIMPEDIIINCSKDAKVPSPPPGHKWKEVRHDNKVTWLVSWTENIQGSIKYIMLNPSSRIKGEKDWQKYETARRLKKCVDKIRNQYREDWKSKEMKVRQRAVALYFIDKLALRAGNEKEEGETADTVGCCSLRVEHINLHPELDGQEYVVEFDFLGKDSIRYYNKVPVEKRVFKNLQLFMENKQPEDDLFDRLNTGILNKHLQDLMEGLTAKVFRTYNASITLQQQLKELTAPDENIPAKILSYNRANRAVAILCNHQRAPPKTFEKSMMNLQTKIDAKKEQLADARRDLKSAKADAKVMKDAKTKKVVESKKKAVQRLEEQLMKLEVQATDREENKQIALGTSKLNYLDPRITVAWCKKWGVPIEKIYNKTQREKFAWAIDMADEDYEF", "test": "Inhibition of human topoisomerase 1-mediated relaxation of supercoiled pBR322 DNA at 200 uM by agarose gel electrophoresis", "how_it_was_run": "(§2)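 Supercoiled pBR322 was incubated with 5 units of human topoisomerase I for 30 min at 37 °C in 50 mM Tris-HCl pH 7.8, 50 mM KCl, 10 mM MgCl2, 1 mM DTT, 1 mM EDTA, with drug 0.5–200 µM. Reactions were stopped with SDS and proteinase K, run on 1% agarose at 20 V overnight, stained with ethidium bromide, and bands quantified. Ethidium-containing gels were also run.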"}, "Jurkat [4]": {"test_system": "Jurkat", "test": "Effect on mitochondrial membrane potential depolarization in human Jurkat cells after 24 hrs by flow cytometry", "assay_type": "functional, cell-based", "how_it_was_run": "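Jurkat cells after 24 h exposure were loaded with JC-1 (1 µM in HBSS) for 10 min at 37 °C, washed and analyzed by flow cytometry. The percentage of cells with low mitochondrial potential was recorded.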"}, "Jurkat [5]": {"test_system": "Jurkat", "test": "Cell cycle arrest in human Jurkat cells assessed as accumulation at S phase at 62.5 nM after 24 hrs by flow cytometry", "assay_type": "functional", "how_it_was_run": "as §1"}, "LoVo": {"test_system": "LoVo", "test": "Growth inhibition of human doxorubicin-resistant LoVo cells after 72 hrs by MTT assay", "assay_type": "functional", "how_it_was_run": "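Growth inhibition by MTT after 72 h incubation. Resistant sublines: LoVoDoxo and MCF-7 MDR were kept in 0.1 µg/mL doxorubicin; CEMVbl-100 was selected against vinblastine. GI50 given as mean ± SEM of three independent experiments. Resistance index is resistant-line GI50 over parental GI50.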"}, "[6]": {"target": "DNA topoisomerase 1 (Homo sapiens) (UniProt P11387)", "test": "Inhibition of human topoisomerase 1-mediated relaxation of supercoiled pBR322 DNA at 20 uM by agarose gel electrophoresis", "how_it_was_run": "as §2"}, "Jurkat [7]": {"test_system": "Jurkat", "test": "Cell cycle arrest in human Jurkat cells assessed as accumulation at G2/M phase at 32 nM after 24 hrs by flow cytometry", "assay_type": "functional", "how_it_was_run": "as §1"}, "Jurkat [8]": {"test_system": "Jurkat", "test": "Cell cycle arrest in human Jurkat cells assessed as accumulation at G1 phase at 250 nM after 24 hrs by flow cytometry", "assay_type": "functional", "how_it_was_run": "as §1"}, "Jurkat [9]": {"test_system": "Jurkat", "test": "Cell cycle arrest in human Jurkat cells assessed as accumulation at G1 phase at 32 nM after 24 hrs by flow cytometry", "assay_type": "functional", "how_it_was_run": "as §1"}, "A549": {"test_system": "A549", "test": "Disruption of tubulin network in human A549 cells assessed as disaggregation of microtubules at 5 uM […]", "assay_type": "functional, cell-based"}, "Jurkat [10]": {"test_system": "Jurkat", "test": "Cell cycle arrest in human Jurkat cells assessed as accumulation at S phase at 125 nM after 24 hrs by flow cytometry", "assay_type": "functional", "how_it_was_run": "as §1"}, "Jurkat [11]": {"test_system": "Jurkat", "test": "Effect on mitochondrial dysfunction in human Jurkat cells assessed as induction of ROS production after 24 hrs by flow cytometry", "assay_type": "functional, cell-based", "how_it_was_run": "(§3)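 Jurkat cells after 24 h exposure were resuspended in HBSS with hydroethidine (2.5 µM, ROS) or NAO (100 nM, cardiolipin oxidation) for 30 min at 37 °C. Flow cytometry used 488 nm excitation, with emission at 585 nm (HE) or 530 nm (NAO). Mean ± SEM of three experiments.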"}, "Jurkat [12]": {"test_system": "Jurkat", "test": "Effect on mitochondrial dysfunction in human Jurkat cells assessed as decrease in 10-N-nonyl-acridine-orange fluorescence intensity after 24 hrs by flow cytometry", "assay_type": "functional, cell-based", "how_it_was_run": "as §3"}, "Jurkat [13]": {"test_system": "Jurkat", "test": "Cell cycle arrest in human Jurkat cells assessed as accumulation at G2/M phase at 125 nM after 24 hrs by flow cytometry", "assay_type": "functional", "how_it_was_run": "as §1"}, "Jurkat [14]": {"test_system": "Jurkat", "test": "Cell cycle arrest in human Jurkat cells assessed as accumulation at S phase at 250 nM after 24 hrs by flow cytometry", "assay_type": "functional", "how_it_was_run": "as §1"}, "Jurkat [15]": {"test_system": "Jurkat", "test": "Induction of apoptosis in human Jurkat cells after 24 hrs by flow cytometry", "assay_type": "functional, cell-based", "how_it_was_run": "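Jurkat cells after 24 h exposure were stained with Annexin V-FITC plus propidium iodide. Flow cytometry used 488 nm excitation, with emission filters at 525 and 585 nm.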"}, "K562": {"test_system": "K562", "test": "Antitumor activity against human K562 cells", "assay_type": "functional", "how_it_was_run": "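Run by the NCI in its in vitro disease-oriented screen of about 60 human tumour cell lines. For each line it reports pGI50 (50% net growth inhibition), pTGI (total growth inhibition) and pLC50 (50% net cell death), each as –log molar concentration. Where an effect was not reached within the tested range, the highest tested concentration was used.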"}, "Jurkat [16]": {"test_system": "Jurkat", "test": "Induction of apoptosis in human Jurkat cells assessed as activation of caspase 3 after 24 hrs by flow cytometry", "assay_type": "functional, cell-based", "how_it_was_run": "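Jurkat cells were exposed (500 nM) for 24 h, then harvested and incubated in HBSS with cell-permeable FITC-DEVD-fmk (caspase-3) or FITC-[…]-fmk (caspase-9) for 1 h at 37 °C. After washing, cells were read by flow cytometry on FL-1. Results are fold increase over control.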"}, "Jurkat [17]": {"test_system": "Jurkat", "test": "Cell cycle arrest in human Jurkat cells assessed as accumulation at G1 phase at 62.5 nM after 24 hrs by flow cytometry", "assay_type": "functional", "how_it_was_run": "as §1"}, "[18]": {"details": "read-out: Log LC50 (the source's name) (converted)"}},
  "note": "Activity calls are given as the source filed them. No cut-off for these calls is given here.",
  "data": [
    {"smiles": "O=c1[nH]c2ccccc2n2cc3ccccc3c12", "values": [
      {"measurement": "GI50", "setting": "UO-31", "value": 12.6, "unit": "µM"},
      {"measurement": "CC50", "setting": "UO-31; [18]", "value": 56.2, "unit": "µM"},
      {"measurement": "TGI", "setting": "UO-31; read-out: pTGI (converted)", "value": 26.9, "unit": "µM"}
    ]},
    {"smiles": "COc1ccc2c(c1)[nH]c(=O)c1c3ccccc3cn21", "values": [
      {"measurement": "K", "setting": "Salmonidae", "value": "2.7 10^5/M"},
      {"measurement": "GI50", "setting": "[1]; HL-60", "value": 11.5, "unit": "nM"},
      {"measurement": "CC50", "setting": "[1]; HL-60, read-out: Log LC50 (the source's name) (converted)", "value": 3.55, "unit": "µM"},
      {"measurement": "TGI", "setting": "[1]; HL-60, read-out: pTGI (converted)", "value": 60.3, "unit": "nM"},
      {"measurement": "Activity", "setting": "Jurkat [2]", "value": 0.1, "unit": "%"},
      {"measurement": "Activity", "setting": "[3]", "value": "Active"},
      {"measurement": "Activity", "setting": "Jurkat [4]", "value": "Dose-dependent effect"},
      {"measurement": "Activity", "setting": "Jurkat [5]", "value": 53.5, "unit": "%"},
      {"measurement": "GI50", "setting": "LoVo", "value": 130, "unit": "nM"},
      {"measurement": "Activity", "setting": "[6]", "value": "Active"},
      {"measurement": "Activity", "setting": "Jurkat [7]", "value": 28.8, "unit": "%"},
      {"measurement": "Activity", "setting": "Jurkat [8]", "value": 0.6, "unit": "%"},
      {"measurement": "Activity", "setting": "Jurkat [9]", "value": 27.1, "unit": "%"},
      {"measurement": "Activity", "setting": "A549", "value": "Active"},
      {"measurement": "Activity", "setting": "Jurkat [10]", "value": 38.6, "unit": "%"},
      {"measurement": "Activity", "setting": "Jurkat [11]", "value": "Active"},
      {"measurement": "Activity", "setting": "Jurkat [12]", "value": "Active"},
      {"measurement": "Activity", "setting": "Jurkat [13]", "value": 59.2, "unit": "%"},
      {"measurement": "Activity", "setting": "Jurkat [14]", "value": 44.2, "unit": "%"},
      {"measurement": "Activity", "setting": "Jurkat [15]", "value": "Dose-dependent effect"},
      {"measurement": "GI50", "setting": "K562", "value": 8.91, "unit": "nM"},
      {"measurement": "CC50", "setting": "K562; [18]", "value": 5.13, "unit": "µM"},
      {"measurement": "TGI", "setting": "K562; read-out: pTGI (converted)", "value": 1020, "unit": "nM"},
      {"measurement": "Activity", "setting": "Jurkat [16]", "value": "Active"},
      {"measurement": "Activity", "setting": "Jurkat [17]", "value": 3.4, "unit": "%"}
    ]}
  ]
}
